The text below walks through data of ChEMBL document CHEMBL4842335, “Discovery of penipanoid C-inspired 2-(3,4,5-trimethoxybenzoyl)quinazolin-4(3H)-one derivatives as potential anticancer agents by inhibiting cell proliferation and inducing apoptosis in hepatocellular carcinoma cells” (Eur J Med Chem, 2021).

Activity calls are given as the source filed them. No cut-off for these calls is given here.

The test system of assay [1] is HepG2. As to the kind of experiment: Antitumor activity against human HepG2 cells xenografted in BALB/c mouse assessed as tumor growth inhibition at 4 mg/kg, ip relative to control. The class given is functional. The conditions noted are these: read-out: TGI. A digest of the protocol: (§1)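 Female BALB/c nude mice (14–17 g) given HepG2 s.c. (1×10⁶/mouse); at 100–200 mm³ tumours, randomised to 3 groups of 5. Daily i.p. dosing at 4 or 8 mg/kg for 20 days; vehicle 15% N-methylpyrrolidone/25% Solutol HS-15/60% saline. Caliper volume twice weekly, TV = width² × length/2; inhibition from volume change versus vehicle group.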
For orientation: Xenograft models place foreign cells or tissue in a host animal.

Assay [2] deals with Bel-7402. The assay can be described thus: Induction of cell cycle arrest in human Bel-7402 cells assessed as accumulation at G2/M phase at 1.6 uM incubated for 48 hrs by flow cytometry (reference value: 25.20%). The class given is functional. Background: A flow cytometer gives signals particle by particle.
A further assay has as its system HCT-116. As to the kind of experiment: Cytotoxicity against human HCT116 cells assessed as inhibition of proliferation incubated for 72 hrs by MTT assay. The assay is classed as functional, cell-based. The conditions noted are these: HCT-116, 72 h. A digest of the protocol:
(§2)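 Cells plated at 3×10³/well, grown overnight in DMEM + 10% FBS, then exposed to compounds (DMSO stocks; 0.1% DMSO negative control) for 72 h at 37 °C. MTT (5 mg/mL in PBS, added at 10%) for 4 h, formazan dissolved in DMSO, A570 read. Inhibition = (Ac−As)/(Ac−Ab)×100; IC50 by calculator; ≥3 independent repeats.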
On the technique in general: Formazan colour is commonly taken as a measure of viable cells.

For assay [3], the system named is HepG2. The assay can be described thus: Antitumor activity against human HepG2 cells xenografted in BALB/c mouse assessed as tumor growth inhibition at 8 mg/kg, ip relative to control. The class given is functional. Particulars: read-out: TGI. A digest of the protocol:
as §1

The subject of another assay is A549. As to the kind of experiment: Cytotoxicity against human A549 cells assessed as inhibition of proliferation incubated for 72 hrs by MTT assay. The conditions noted are these: A549, 72 h. The class given is functional, cell-based. In outline:
as §2

In assay [4] the target is Mitogen-activated protein kinase; ERK1/ERK2 (Homo sapiens) (UniProt P27361+P28482). As to the kind of experiment: Upregulation of ERK1/2 phosphorylation in human Bel-7402 cells incubated for 48 hrs by Western blot analysis.
The test system of assay [5] is HepG2. As to the kind of experiment: Inhibition of colony formation in human HepG2 cells at 1.6 to 3.2 uM measured after 10 days by crystal violet staining based assay relative to control. Particulars: dose 1.6-3.2 µM, time 10.0 day. The assay is classed as functional, cell-based. In outline: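 1000 cells/well seeded, attached overnight in DMEM + 10% FBS, then grown 10 days at 37 °C, 5% CO₂ with 0, 0.2, 0.4, 0.8, 1.6 or 3.2 µM. Fixed in 4% paraformaldehyde 15 min, stained 0.1% crystal violet 30 min, colonies counted; formation rate relative to solvent control.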

The test system of assay [6] is HepG2. The assay can be described thus: Cytotoxicity against human HepG2 cells assessed as inhibition rate at 2.5 uM incubated for 72 hrs by MTT assay relative to control. The class given is functional. In outline:
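HepG2 exposed to each compound at 2.5 µM-range single concentration for 72 h at 37 °C after overnight attachment in DMEM + 10% FBS; 0.1% DMSO control. MTT 4 h, DMSO solubilisation, A570; inhibition rate = (Ac−As)/(Ac−Ab)×100.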

For assay [7], the target named is T1, Serine/threonine-protein kinase AKT (Homo sapiens) (UniProt P31751+Q9Y243+P31749). As to the kind of experiment: Inhibition of Akt phosphorylation in human HepG2 cells incubated for 48 hrs by Western blot analysis. Particulars: dose 1.6-3.2 µM. The assay is classed as cell-based. In outline:
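HepG2 treated 48 h with 0, 1.6 or 3.2 µM; lysates run on 12.5% SDS-PAGE, PVDF transfer, primary antibodies (AKT, p-AKT, ERK1/2, p-ERK1/2; 1:1000) overnight at 4 °C, HRP secondaries 1 h, chemiluminescence. Phosphorylation quantified relative to untreated control set to 1; SD, n = 3.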

Assay [8] concerns HepG2. As to the kind of experiment: Induction of apoptosis in human HepG2 cells assessed as late apoptotic cells at 0.8 uM incubated for 48 hrs by Annexin V and dead cell assay kit (reference value: 1%). The assay is classed as functional. A digest of the protocol:
(§3)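 HepG2 cells were grown in DMEM and exposed to 0, 0.8, 1.6 or 3.2 µM test agent or DMSO vehicle for 48 h. Apoptosis was then read on a Muse cell analyzer using an Annexin V & Dead Cell kit, which separates live, early apoptotic, late apoptotic and dead populations. The figure legend gives n = 3 with SEM.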

Assay [9] has as its system HepG2. As to the kind of experiment: Induction of apoptosis in human HepG2 cells assessed as dead cells at 1.6 uM incubated for 48 hrs by Annexin V and dead cell assay kit (reference value: 0.55%). The class given is functional. In outline: as §3
The test system of assay [10] is HepG2. The assay can be described thus: Induction of cell cycle arrest in human HepG2 cells assessed as accumulation at G1 phase at 1.6 uM incubated for 48 hrs by flow cytometry (reference value: 46.88%). The class given is functional.
The subject of assay [11] is HepG2. The assay can be described thus: Induction of apoptosis in human HepG2 cells assessed as late apoptotic cells at 3.2 uM incubated for 48 hrs by Annexin V and dead cell assay kit (reference value: 1%). The class given is functional. In outline:
as §3

A further assay deals with NCI-H1299. The assay can be described thus: Cytotoxicity against human NCI-H1299 cells assessed as inhibition of proliferation incubated for 72 hrs by MTT assay. The class given is functional, cell-based. The conditions noted are these: NCI-H1299, 72 h. In outline:
as §2

In assay [12] the test system is HepG2. The assay can be described thus: Induction of apoptosis in human HepG2 cells assessed as late apoptotic cells at 1.6 uM incubated for 48 hrs by Annexin V and dead cell assay kit (reference value: 1%). The assay is classed as functional. A digest of the protocol: as §3
Assay [13] concerns HepG2. As to the kind of experiment: Induction of apoptosis in human HepG2 cells assessed as early apoptotic cells at 0.8 uM incubated for 48 hrs by Annexin V and dead cell assay kit (reference value: 4.55%). The assay is classed as functional. A digest of the protocol:
as §3

The test system of assay [14] is HepG2. As to the kind of experiment: Induction of cell cycle arrest in human HepG2 cells assessed as accumulation at G2/M phase at 0.8 uM incubated for 48 hrs by flow cytometry (reference value: 24.89%). The assay is classed as functional. In outline:
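HepG2 treated 48 h with 0, 0.8 or 1.6 µM (DMSO control); phase distribution by flow cytometry using a cell cycle and apoptosis kit; mean with SD, n = 3.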

Assay [15] concerns Bel-7402. As to the kind of experiment: Induction of cell cycle arrest in human Bel-7402 cells assessed as accumulation at G1 phase at 3.2 uM incubated for 48 hrs by flow cytometry (reference value: 46.32%). The class given is functional.
In assay [16] the target is T1, Serine/threonine-protein kinase AKT (Homo sapiens). As to the kind of experiment: Inhibition of Akt phosphorylation in human Bel-7402 cells incubated for 48 hrs by Western blot analysis. The assay is classed as cell-based. In outline:
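Bel-7402 exposed for 48 h to 0, 1.6 or 3.2 µM; cell extracts on 12.5% SDS-PAGE, transferred to PVDF, probed overnight at 4 °C with AKT, p-AKT, ERK1/2, p-ERK1/2 antibodies (1:1000), HRP secondary 1 h, chemiluminescent detection. Band levels normalised to control = 1; SD, n = 3.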

Assay [17] relates to HepG2. As to the kind of experiment: Induction of apoptosis in human HepG2 cells assessed as increase in cleaved Caspase 3 level at 1.6 to 3.2 uM after 48 hrs by Western blot analysis. The conditions noted are these: dose 1.6-3.2 µM.
Assay [18] has as its system Bel-7402. The assay can be described thus: Induction of cell cycle arrest in human Bel-7402 cells assessed as accumulation at G2/M phase at 3.2 uM incubated for 48 hrs by flow cytometry (reference value: 25.20%). The class given is functional.
The subject of assay [19] is Bel-7402. As to the kind of experiment: Induction of cell cycle arrest in human Bel-7402 cells assessed as accumulation at G2/M phase at 0.8 uM incubated for 48 hrs by flow cytometry (reference value: 25.20%). The class given is functional.

What is called IC50 is the concentration at which inhibition is half-maximal. What is called inhibition is how much of the control response was suppressed.

T1 sequence (P31749 whole entry, looked up): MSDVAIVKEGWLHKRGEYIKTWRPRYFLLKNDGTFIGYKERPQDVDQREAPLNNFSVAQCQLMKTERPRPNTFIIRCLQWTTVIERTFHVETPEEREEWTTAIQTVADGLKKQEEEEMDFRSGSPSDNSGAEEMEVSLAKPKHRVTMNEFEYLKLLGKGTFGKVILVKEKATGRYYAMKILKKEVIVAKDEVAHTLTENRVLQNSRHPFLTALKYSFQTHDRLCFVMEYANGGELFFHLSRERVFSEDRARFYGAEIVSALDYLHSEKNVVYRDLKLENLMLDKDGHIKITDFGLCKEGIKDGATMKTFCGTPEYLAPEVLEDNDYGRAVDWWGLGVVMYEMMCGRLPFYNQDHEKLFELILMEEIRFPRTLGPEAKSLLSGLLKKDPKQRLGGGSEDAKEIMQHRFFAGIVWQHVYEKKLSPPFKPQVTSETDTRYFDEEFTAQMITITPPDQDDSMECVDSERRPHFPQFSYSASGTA
T1 sequence (P31751 whole entry, looked up): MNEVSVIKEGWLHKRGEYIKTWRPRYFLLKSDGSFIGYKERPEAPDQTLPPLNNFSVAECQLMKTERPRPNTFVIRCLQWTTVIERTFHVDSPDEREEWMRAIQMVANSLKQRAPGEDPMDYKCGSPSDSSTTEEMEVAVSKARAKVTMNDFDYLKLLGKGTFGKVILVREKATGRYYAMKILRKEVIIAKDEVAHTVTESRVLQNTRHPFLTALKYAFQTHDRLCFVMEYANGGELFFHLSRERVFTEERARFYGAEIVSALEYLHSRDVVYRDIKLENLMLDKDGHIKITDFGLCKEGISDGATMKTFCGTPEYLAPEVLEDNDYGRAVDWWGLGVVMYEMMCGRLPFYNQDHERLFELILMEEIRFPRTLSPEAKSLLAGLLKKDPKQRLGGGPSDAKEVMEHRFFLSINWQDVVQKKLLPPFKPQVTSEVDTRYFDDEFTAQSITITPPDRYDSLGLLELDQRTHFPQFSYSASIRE
T1 sequence (Q9Y243 whole entry, looked up): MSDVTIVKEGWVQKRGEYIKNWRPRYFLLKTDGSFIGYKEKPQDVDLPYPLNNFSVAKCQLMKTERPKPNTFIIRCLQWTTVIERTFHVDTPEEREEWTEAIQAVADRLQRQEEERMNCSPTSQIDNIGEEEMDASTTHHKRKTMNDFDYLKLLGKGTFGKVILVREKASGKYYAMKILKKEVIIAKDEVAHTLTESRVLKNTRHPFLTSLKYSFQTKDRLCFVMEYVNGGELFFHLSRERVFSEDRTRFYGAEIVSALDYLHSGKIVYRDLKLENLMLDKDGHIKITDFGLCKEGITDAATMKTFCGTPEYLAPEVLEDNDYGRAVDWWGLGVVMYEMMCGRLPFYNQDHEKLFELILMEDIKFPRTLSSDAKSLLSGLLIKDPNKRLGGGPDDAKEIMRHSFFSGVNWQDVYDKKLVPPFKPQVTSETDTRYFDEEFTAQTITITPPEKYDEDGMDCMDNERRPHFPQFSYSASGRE
Mitogen-activated protein kinase; ERK1/ERK2 (Homo sapiens), sequence (P27361 whole entry, looked up): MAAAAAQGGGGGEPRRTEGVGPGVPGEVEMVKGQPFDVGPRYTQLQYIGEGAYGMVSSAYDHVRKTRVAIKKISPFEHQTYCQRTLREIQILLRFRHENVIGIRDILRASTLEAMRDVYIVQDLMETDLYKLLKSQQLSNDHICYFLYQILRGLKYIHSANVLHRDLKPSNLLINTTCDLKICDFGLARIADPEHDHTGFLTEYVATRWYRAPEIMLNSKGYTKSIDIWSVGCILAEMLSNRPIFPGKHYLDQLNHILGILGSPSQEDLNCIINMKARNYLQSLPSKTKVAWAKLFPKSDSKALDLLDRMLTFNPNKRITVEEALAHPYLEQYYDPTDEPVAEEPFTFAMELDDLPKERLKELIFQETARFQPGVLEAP
Mitogen-activated protein kinase; ERK1/ERK2 (Homo sapiens), sequence (P28482 whole entry, looked up): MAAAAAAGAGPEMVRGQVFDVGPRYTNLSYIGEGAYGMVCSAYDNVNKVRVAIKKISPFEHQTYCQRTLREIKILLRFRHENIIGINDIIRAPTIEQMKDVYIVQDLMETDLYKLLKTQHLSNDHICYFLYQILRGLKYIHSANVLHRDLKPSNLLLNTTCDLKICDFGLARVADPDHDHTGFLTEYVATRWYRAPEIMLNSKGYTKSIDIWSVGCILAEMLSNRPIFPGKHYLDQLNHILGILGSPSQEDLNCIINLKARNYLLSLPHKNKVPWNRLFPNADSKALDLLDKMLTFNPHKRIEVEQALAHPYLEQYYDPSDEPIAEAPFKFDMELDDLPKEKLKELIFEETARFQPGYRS

With `COc1cc(C(=O)c2nc3ccccc3c(=O)[nH]2)cc(OC)c1OC`, in the assay with HepG2 [1], the inhibition in vivo at 4 mg/kg turned out to be 19.1%. For the same molecule, the Activity was 32.43% with Bel-7402 [2]; “Dose-Dependent Effect” in assay [4]; 2% in the assay with HepG2 [8]; 0.95% in the assay on HepG2 [9]; 29.17% with HepG2 [10]; 24.15% in the assay with HepG2 [11]. Moreover, the Activity in the assay with HepG2 [12] was 6.7%; in the assay with HepG2 [13] it was 5.8%; in the assay on HepG2 [14], 28.73%; in the assay with Bel-7402 [15] it was 26.15%; in the assay with Bel-7402 [18] it was 41.71%; in the assay with Bel-7402 [19], 27.69%. Besides, the IC50 was 5.47 µM in the assay on HCT-116, 3.88 µM in the assay on A549 and 13.9 µM in the assay with NCI-H1299. Further, in the assay with HepG2 [3], the inhibition in vivo at 8 mg/kg turned out to be 67.6%. In addition, the inhibition result with HepG2 [5] is “Active”. Besides, the inhibition at 2.5 µM with HepG2 [6] worked out at 73%. For the same molecule, the inhibition result in [7] and in assay [16] was “Dose-Dependent Effect” each time. Further, the result with HepG2 [17] was Active.
